This passage reports Ki and Kb results from ChEMBL document CHEMBL1136332, “Structure-activity relationship of triaryl propionic acid analogues on the human EP3 prostanoid receptor” (Bioorg Med Chem Lett, 2003).

In general, Ki refers to a measure of affinity in units of concentration, obtained from inhibition or displacement. A low value points to tighter binding.

The target of assay [1] is Prostaglandin E2 receptor EP2 subtype (Homo sapiens, UniProt P43116). The assay is described as follows: Affinity at human Prostanoid EP2 receptor in the human embryonic kidney (HEK) 293 cell line. Format: cell-based, HEK293.
For assay [2], the target named is T1, Prostaglandin E2 receptor EP3 subtype (Homo sapiens, UniProt P43115).
T1 sequence (P43115 whole entry): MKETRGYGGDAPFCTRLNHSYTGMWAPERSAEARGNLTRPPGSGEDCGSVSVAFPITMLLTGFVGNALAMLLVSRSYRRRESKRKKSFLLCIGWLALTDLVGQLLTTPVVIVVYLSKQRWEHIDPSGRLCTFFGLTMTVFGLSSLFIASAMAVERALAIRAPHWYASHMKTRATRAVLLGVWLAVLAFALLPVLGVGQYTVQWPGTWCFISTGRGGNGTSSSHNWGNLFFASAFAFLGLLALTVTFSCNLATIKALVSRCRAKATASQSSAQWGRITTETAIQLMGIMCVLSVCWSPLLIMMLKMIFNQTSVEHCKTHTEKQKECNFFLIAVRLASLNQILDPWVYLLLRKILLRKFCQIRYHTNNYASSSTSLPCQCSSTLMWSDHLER
The assay is described as follows: Affinity at human Prostanoid EP3 receptor in the human embryonic kidney (HEK) 293 cell line. Format: cell-based, HEK293.

Assay [3] has as its target T2, Prostaglandin E2 receptor EP1 subtype (Homo sapiens, UniProt P34995).
T2 sequence (P34995 whole entry): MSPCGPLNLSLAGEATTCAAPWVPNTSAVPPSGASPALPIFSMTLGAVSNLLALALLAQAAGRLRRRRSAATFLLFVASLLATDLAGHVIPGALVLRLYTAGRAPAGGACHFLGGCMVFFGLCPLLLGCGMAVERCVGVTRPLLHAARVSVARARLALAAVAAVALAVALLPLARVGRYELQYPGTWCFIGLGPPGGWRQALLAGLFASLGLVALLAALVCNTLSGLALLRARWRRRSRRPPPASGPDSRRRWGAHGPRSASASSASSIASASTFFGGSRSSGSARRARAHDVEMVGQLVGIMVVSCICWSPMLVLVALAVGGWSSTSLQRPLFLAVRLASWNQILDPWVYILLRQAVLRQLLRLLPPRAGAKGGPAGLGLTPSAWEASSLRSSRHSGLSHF
The assay is described as follows: Affinity at human Prostanoid EP1 receptor in the human embryonic kidney (HEK) 293 cell line. Format: cell-based, HEK293.

For assay [4], the target named is Prostaglandin E2 receptor EP4 subtype (Homo sapiens, UniProt P35408). The assay is described as follows: Affinity at human Prostanoid EP4 receptor in the human embryonic kidney (HEK) 293 cell line. It is filed as cell-based, HEK293.
Assay [5] deals with T3, Prostaglandin E2 receptor EP3 subtype (Homo sapiens) (UniProt P43115).
T3 sequence (whole entry): T1 sequence (P43115 whole entry)
The experiment in a line: Ability to inhibit the binding of human Prostanoid EP3 receptor to PGE-2 using EP3 functional assay. In a few lines: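 HEL 92.1.7 human erythroleukemia cells, which endogenously express EP3, at 2×10⁵ cells per incubation in HBSS with RO-20174 and forskolin. Antagonist (0–3×10⁻⁶ M, 0.5% DMSO final) preincubated 10 min at 37 °C. Sulprostone (0–3×10⁻⁵ M) was then added as agonist for 10 min at 37 °C. The reaction was stopped by 3 min boiling, and cAMP was read by SPA.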

Assay [6] addresses Prostaglandin F2-alpha receptor (Homo sapiens, UniProt P43088). The assay is described as follows: Ability to inhibit the binding of human FP receptor to PGD-2.
The target in another assay is Prostacyclin receptor (Homo sapiens, UniProt P43119). The experiment in a line: Ability to inhibit the binding of human IP receptor to Prostaglandin I2 receptor.
In another assay the target is T4, Thromboxane A2 receptor (Homo sapiens, UniProt P21731).
T4 sequence (P21731 whole entry): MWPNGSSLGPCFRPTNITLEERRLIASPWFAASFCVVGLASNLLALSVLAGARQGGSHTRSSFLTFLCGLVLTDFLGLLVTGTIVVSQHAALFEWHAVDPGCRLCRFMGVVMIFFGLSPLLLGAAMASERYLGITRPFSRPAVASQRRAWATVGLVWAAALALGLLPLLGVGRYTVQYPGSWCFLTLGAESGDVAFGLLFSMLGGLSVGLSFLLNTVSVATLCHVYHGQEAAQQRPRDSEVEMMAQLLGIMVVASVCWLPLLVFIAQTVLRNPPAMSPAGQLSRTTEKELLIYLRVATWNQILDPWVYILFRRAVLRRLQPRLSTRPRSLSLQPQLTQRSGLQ
The assay is described as follows: Ability to inhibit the binding of human Thromboxane A2 receptor to TXA2.

Assay [7] has as its target Prostaglandin D2 receptor DP (human) (UniProt Q13258). The assay is described as follows: Ability to inhibit the binding of human DP receptor to PGD-2.

Sequence of Prostaglandin E2 receptor EP4 subtype (P35408 whole entry): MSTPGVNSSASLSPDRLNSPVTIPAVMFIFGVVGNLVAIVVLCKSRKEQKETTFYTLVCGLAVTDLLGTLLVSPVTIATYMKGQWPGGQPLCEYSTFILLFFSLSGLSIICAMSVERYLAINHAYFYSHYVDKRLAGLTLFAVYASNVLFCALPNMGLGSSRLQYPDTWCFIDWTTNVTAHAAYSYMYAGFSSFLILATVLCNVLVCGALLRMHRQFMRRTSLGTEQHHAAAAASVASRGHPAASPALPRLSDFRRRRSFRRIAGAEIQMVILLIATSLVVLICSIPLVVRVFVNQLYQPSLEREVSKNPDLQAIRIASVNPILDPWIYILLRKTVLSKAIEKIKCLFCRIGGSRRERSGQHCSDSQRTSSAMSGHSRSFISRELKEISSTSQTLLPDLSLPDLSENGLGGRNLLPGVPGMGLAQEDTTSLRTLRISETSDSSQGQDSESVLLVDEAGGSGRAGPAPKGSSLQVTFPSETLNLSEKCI
Sequence of Prostaglandin E2 receptor EP2 subtype (P43116 whole entry): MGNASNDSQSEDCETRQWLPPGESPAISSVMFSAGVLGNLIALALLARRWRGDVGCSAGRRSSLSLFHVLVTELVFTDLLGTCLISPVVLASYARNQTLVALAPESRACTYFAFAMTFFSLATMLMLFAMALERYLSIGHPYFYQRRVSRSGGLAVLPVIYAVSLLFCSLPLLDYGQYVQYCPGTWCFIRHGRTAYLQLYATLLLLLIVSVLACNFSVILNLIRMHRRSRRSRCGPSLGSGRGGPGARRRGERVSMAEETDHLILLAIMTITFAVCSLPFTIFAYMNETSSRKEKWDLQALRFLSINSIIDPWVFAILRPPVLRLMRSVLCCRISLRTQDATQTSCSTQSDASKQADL
Sequence of Prostaglandin D2 receptor DP (human) (Q13258 whole entry, looked up): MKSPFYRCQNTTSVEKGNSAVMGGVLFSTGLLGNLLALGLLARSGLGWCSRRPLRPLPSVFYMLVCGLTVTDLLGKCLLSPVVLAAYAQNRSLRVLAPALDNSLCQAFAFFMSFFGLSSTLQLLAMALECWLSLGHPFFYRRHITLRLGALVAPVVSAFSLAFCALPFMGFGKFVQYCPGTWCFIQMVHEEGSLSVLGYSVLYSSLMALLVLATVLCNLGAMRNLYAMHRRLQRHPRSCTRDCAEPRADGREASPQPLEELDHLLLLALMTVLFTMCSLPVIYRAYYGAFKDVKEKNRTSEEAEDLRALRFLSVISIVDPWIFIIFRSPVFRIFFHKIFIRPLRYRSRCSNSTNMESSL
Sequence of Prostacyclin receptor (P43119 whole entry): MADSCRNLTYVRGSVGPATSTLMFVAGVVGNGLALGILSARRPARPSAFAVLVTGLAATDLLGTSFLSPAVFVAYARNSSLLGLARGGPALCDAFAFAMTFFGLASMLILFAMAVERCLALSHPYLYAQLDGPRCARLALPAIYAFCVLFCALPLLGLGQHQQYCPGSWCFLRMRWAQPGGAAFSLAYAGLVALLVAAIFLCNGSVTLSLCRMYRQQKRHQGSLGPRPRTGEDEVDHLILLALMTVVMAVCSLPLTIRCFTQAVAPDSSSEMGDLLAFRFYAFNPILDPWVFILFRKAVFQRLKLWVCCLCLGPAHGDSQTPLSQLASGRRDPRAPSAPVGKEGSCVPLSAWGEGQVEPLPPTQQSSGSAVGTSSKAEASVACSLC
Sequence of Prostaglandin F2-alpha receptor (P43088 whole entry): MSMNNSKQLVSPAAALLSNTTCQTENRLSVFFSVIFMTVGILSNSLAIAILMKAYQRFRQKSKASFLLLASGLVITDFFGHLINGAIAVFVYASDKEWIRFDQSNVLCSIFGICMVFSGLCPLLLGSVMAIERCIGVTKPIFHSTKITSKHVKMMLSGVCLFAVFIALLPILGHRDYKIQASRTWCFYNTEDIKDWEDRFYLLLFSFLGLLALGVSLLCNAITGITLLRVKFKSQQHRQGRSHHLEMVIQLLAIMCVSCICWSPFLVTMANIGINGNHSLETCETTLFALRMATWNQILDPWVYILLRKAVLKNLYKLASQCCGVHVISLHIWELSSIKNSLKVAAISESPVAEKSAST

Turning to `O=C(O)CCc1ccccc1-c1cccc(-c2ccccc2OCc2ccccc2)c1`, the Ki in assay [1] is 3.7 µM; in [2], 55 nM; in assay [3] it was 8.3 µM; in [4], 1800 nM.

Regarding `O=C(O)CCc1ccccc1-c1cccc(-c2ccc(OCc3ccccc3)cc2)c1`, the Ki is > 97 µM in assay [1], 1500 nM in [2], > 97 µM in [3] and 21000 nM in assay [4].

For the compound `CC(Cc1ccccc1-c1csc(-c2ccccc2OCc2ccccc2)c1)C(=O)O` (configuration not stated), the Ki in assay [1] worked out at 5.5 µM; in assay [2] it was 460 nM; in assay [3] it was 13 µM; in assay [4], 980 nM.

For `O=C(O)/C=C/c1ccccc1-c1cccc(-c2ccccc2OCc2ccccc2)c1`, the Ki in assay [1] was determined as 0.83 µM; in assay [2] it was 84 nM; in [3], 72 µM; in assay [4], 1700 nM.

As for `O=C(O)CCc1ccccc1-c1cccc(-c2ccccc2OCc2c(Cl)cccc2Cl)c1`, the Ki is 4.6 µM in assay [1], 21 nM in assay [2], 1.1 µM in assay [3] and 1100 nM in [4].

For the compound `O=C(O)CCc1ccccc1-c1ccc(-c2ccccc2OCc2ccccc2)s1`, the Ki in [1] came out at 4.1 µM; in assay [2], 520 nM; in assay [3], 27 µM; in [4], 1100 nM.

`O=C(O)CCc1ccccc1-c1cccc(-c2ccccc2COc2ccccc2)c1`: the Ki stood at 2.9 µM in [1], 89 nM in assay [2], 9.5 µM in assay [3] and 1000 nM in assay [4].

For `O=C(O)CNc1ccccc1-c1csc(-c2ccccc2OCc2ccccc2)c1`, the Ki in assay [1] worked out at 2.5 µM; in assay [2], 52 nM; in [3], 85 µM; in assay [4] it was 460 nM.

Consider `O=C(CCc1ccccc1-c1cccc(-c2ccccc2OCc2ccccc2)c1)NS(=O)(=O)c1cccs1`, for which the Ki in assay [1] was 1.6 µM; in assay [2] it was 16 nM; in assay [3], 2.6 µM; in [4] it was 1700 nM.

As to `O=C(O)C1CC1c1ccccc1-c1csc(-c2ccccc2OCc2ccccc2)c1` (configuration not stated), the inhibition constant (Ki) in assay [1] came to 2.3 µM; in assay [2], 3 nM; in assay [3], 48 µM; in assay [6], 22 µM; in assay [4], 300 nM; at Prostacyclin receptor, 710 nM. Also, the values for the Ki (at Thromboxane A2 receptor; in assay [7]) were 400 nM and 0.12 µM, respectively. This compound displayed a Kb in assay [5] of 5.8 nM.

In the case of `O=C(O)CCCc1ccccc1-c1cccc(-c2ccccc2OCc2ccccc2)c1`, the Ki in [1] came to 3.5 µM; in assay [2], 590 nM; in [3] it was 11.9 µM; in assay [4], 2000 nM.

In the case of `O=C(O)c1ccc(CCCc2ccccc2OCc2ccccc2)cc1`, the Ki turned out to be 0.15 µM in assay [1], 2300 nM in [2], 0.23 µM in assay [3] and 440 nM in assay [4].

Turning to `O=C(/C=C/c1ccccc1-c1ccc(Cl)c(Cl)c1)NS(=O)(=O)c1cccs1`, the Ki in [1] came to 10 µM; in assay [3], 8.1 µM.

On to `O=C(O)Cc1ccccc1-c1cccc(-c2ccccc2OCc2ccccc2)c1`, for which the Ki in [1] amounted to 3.6 µM; in [2], 1700 nM; in assay [3], 9.3 µM; in assay [4], 1100 nM.

As to `CC(CC(=O)O)c1ccccc1-c1csc(-c2ccccc2OCc2ccccc2)c1` (configuration not stated), the Ki in assay [1] was 4.6 µM; in assay [2], 35 nM; in [3] it was 35 µM; in assay [4] it was 1100 nM.

For `O=C(O)/C=C/c1ccccc1-c1ccc(Cl)c(Cl)c1`, the Ki in [1] is 7.5 µM; in assay [2], 1600 nM; in [3] it was 10 µM; in [4], > 10000 nM.

On to `O=C(O)CCc1ccccc1-c1cccc(-c2ccccc2)c1`, for which the Ki in assay [1] amounted to 8.1 µM; in assay [2], 750 nM; in assay [3], 34 µM; in assay [4] it was 6000 nM.

For `Cc1cccc(/C=C/Cc2ccccc2/C=C/C(=O)O)c1OCc1ccccc1`, the Ki in assay [1] is 8.1 µM; in assay [2], 7 nM; in [3] it was 12 µM; in assay [4], 1900 nM.

On to `O=C(O)CCc1ccccc1-c1cc(-c2ccccc2OCc2ccccc2)cs1`, for which the Ki in assay [1] came to 2.9 µM; in [2], 27 nM; in assay [3], 17.5 µM; in [4], 760 nM.

In the case of `O=C(O)CCc1ccccc1-c1csc(-c2ccccc2OCc2ccccc2)c1`, the Ki came out at 2.5 µM in assay [1], 23 nM in assay [2], 17.8 µM in assay [3] and 650 nM in assay [4].

Take `CC(Cc1ccccc1-c1cccc(-c2ccccc2OCc2ccccc2)c1)C(=O)O` (configuration not stated): the Ki was determined as 3.6 µM in [1], 820 nM in [2], 8.3 µM in assay [3] and 1200 nM in [4].
